Measured values published in PubChem BioAssay.
Activity calls are given as the source filed them.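 How the source made its calls, unless noted: active means fluorescence slope higher than the sample average by over 3 SD (cut at about -0.22 in these data, passing the limit was not always enough); inactive means the rest.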

Experiments:
[1] = inhibitors of TNFa-induced NFkB p65 translocation, primary screen, imaging, HUVEC, MLSMR starter and 10KST1 sets (AID 438;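 active means inhibition above 20% together with a positive visual image hit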;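 further: compound added about 3h40 before a 20 min TNFalpha stimulation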;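 on inhibition: signal is the nuclear over cytoplasmic p65 intensity ratio per well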); settings: HUVEC TNFa-induced p65 nuclear translocation; cell count: measured here: nuclei count (cytotoxicity indicator), at 2.08 µM; inhibition: at 2 µM, stronger effect = higher value, 0% TNFa-plus-vehicle, 100% no-TNFa wells
[2] = reduction of polyQ htt aggregates in cells – imaging, exon1htt(103Q)mCFP cells, high-content imaging, primary screen (AID 483;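 active means visual image review flags a hit and inhibition of aggregation exceeds 20%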;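 further: compound exposure lasted 3 days before fixation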;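 on nuclei count: percent of the per-plate median nuclei count of sample wells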); settings: exon1htt(103Q)mCFP cell line, aggregate imaging, at 2 µM; inhibition of aggregation: stronger effect = higher value; nuclei count: measured here: cell count, toxicity
[3] = endothelial E-selectin expression blockers – imaging, HUVEC, immunofluorescence, MLSMR starter and 10KST1 sets, primary screen (AID 487;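 active means visually confirmed hit in the image check and inhibition above 20%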;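 on inhibition: signal is fraction of cell area covered by stained E-selectin grains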;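 on nuclei count: 100% = median nuclei count of all wells on the same plate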); settings: HUVEC TNFalpha-induced E-selectin immunofluorescence imaging, at 2 µM; inhibition: stronger effect = higher value; nuclei count: measured here: cell number, toxicity
[4] = target: Voltage-gated potassium channel subunit beta-2 (Rattus norvegicus) (UniProt P62483); experiment: inhibitors of rat Kvbeta2 reductase activity – biochemical, NADPH fluorescence, primary screen (AID 622); settings: recombinant KvBeta, 4-cyanobenzaldehyde reduction, at 10 µM, stronger effect = higher value;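 further: slope of raw intensity against log time taken from 70 to 1610 s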
Voltage-gated potassium channel subunit beta-2 (Rattus norvegicus), sequence (P62483 whole entry, looked up): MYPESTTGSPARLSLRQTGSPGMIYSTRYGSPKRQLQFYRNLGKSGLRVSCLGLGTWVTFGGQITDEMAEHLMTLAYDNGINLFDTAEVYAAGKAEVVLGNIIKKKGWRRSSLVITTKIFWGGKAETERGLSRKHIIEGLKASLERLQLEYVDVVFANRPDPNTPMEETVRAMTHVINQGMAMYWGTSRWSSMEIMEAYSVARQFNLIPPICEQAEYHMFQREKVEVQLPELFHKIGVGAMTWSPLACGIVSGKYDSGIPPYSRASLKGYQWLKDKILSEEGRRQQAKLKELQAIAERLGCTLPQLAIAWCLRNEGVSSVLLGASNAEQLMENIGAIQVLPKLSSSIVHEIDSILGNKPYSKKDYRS

[5] = target: Voltage-gated potassium channel subunit beta-2 (Rattus norvegicus) (UniProt P62483); experiment: enhancers of rat Kvbeta2 NADPH turnover – biochemical, NADPH fluorescence, primary screen (AID 623;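 active means NADPH fluorescence slope more negative than the mean of all samples by about 3 SD, 99.7% confidence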;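 further: fluorescence intensity change per second fitted from 20 to 320 s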); settings: Recombinant KvBeta, NADPH fluorescence decrease slope, 10 min; at 10 µM; stronger effect = lower value
[6] = target: Muscarinic acetylcholine receptor M4 (Homo sapiens) (UniProt P08173); experiment: M4-linked GIRK flux change, two-sided – cell-based, HEK293 M4/GIRK, thallium flux, BTC-AM, M4 allosteric agonist project, primary screen (AID 625;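 active means fluorescence slope after compound addition differing from the mean of all tested samples at 99.7% confidence, mostly higher but some lower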;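 further: thallium influx through GIRK channels coupled to M4 in HEK293 cells with BTC-AM dye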); settings: at 10 µM, actives lie on both sides
Muscarinic acetylcholine receptor M4 (Homo sapiens), sequence (P08173 whole entry, looked up): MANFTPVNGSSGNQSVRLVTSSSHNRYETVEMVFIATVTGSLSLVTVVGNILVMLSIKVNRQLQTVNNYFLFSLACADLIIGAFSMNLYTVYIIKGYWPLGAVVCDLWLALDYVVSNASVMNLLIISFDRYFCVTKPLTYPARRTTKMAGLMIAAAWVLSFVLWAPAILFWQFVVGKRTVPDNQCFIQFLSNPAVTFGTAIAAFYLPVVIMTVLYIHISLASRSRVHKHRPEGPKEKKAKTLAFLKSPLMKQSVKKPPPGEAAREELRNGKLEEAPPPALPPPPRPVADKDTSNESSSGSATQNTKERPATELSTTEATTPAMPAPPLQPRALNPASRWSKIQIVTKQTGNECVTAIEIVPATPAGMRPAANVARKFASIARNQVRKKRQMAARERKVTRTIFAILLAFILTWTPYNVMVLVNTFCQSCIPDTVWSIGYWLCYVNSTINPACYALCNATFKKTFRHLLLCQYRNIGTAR
Method in brief: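 Material: HEK293 cells with M4 receptor and GIRK channels; Times: cells overnight at 37 °C, BTC-AM loading 1 h, reads 2 min total; Technique: kinetic BTC-AM fluorescence sampled at 1 Hz, 10 s pre-addition baseline; Read-out basis: slope over 15–24 s of trace normalized to starting intensity; Controls: carbachol positive, DMSO negative.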

[7] = blockers of RIG-like receptor reporter activation – cell-based, Sendai virus stimulus, luciferase, 10K MLSCN set, TLR/RLR signaling modifier project, primary screen (AID 602276;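 active means inhibition at or above 50% at 10 µM; inactive means inhibition below 50%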;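 further: firefly luciferase from ISG56 promoter only with Renilla not read in this screen; 0% = Sendai virus plus DMSO and 100% = medium plus DMSO without virus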); settings: HEK293 RL24 IRF3 luciferase reporter, at 10 µM, stronger effect = higher value
[8] = TLR3 IRF3 reporter activation blockers – cell-based, poly I:C stimulus, luciferase, 10K MLSCN set, primary screen (AID 602277;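 active means inhibition of the reporter signal at or above 50%; inactive means inhibition below 50%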); settings: HEK293-TLR3 RL24 IRF3 luciferase reporter, at 10 µM, stronger effect = higher value

| SMILES | cell count [1] | inhibition [1] | inhibition of aggregation [2] | nuclei count [2] | inhibition [3] | nuclei count [3] | fluorescence slope [4] | NADPH fluorescence slope [5] | fluorescence slope [6] | inhibition [7] | inhibition [8] |
| --- | --- | --- | --- | --- | --- | --- | --- | --- | --- | --- | --- |
| Nc1cc(C(=O)O)ccc1Nc1ccc(F)c(F)c1 | 693 | -22.9% (inactive) | -0.6% (inactive) | 124% | 6.9% (inactive) | 96.9% | -0.44 (inactive) | 0.000103 (inactive) | 0.00669 (inactive) | -5.42% (inactive) | -4.51% (inactive) |
| CCCn1c2c(c(O)c(C(=O)Nc3ccc(C)cn3)c1=O)CCCC2 | 483 | 9.8% (inactive) | -6.3% (inactive) | 96.3% | -7.5% (inactive) | 91.3% | -0.546 (inactive) | -6e-05 (inactive) | 0.00777 (inactive) | 6.86% (inactive) | 10.7% (inactive) |
| O=c1[nH]c(SCc2cc(=O)n3ccccc3n2)nc2c1CCC2 | 681 | -8.4% (inactive) | -47.8% (inactive) | 87.5% | -123% (inactive) | 106% | -0.381 (inactive) | 2.3e-05 (inactive) | 0.00602 (inactive) | 16.7% (inactive) | 20.7% (inactive) |
| O=C(O)CCCCCNc1nc(=S)[nH]c2ccccc12 | 494 | -7.5% (inactive) | 20% (inactive) | 102% | 9.6% (inactive) | 105% | -0.384 (inactive) | 2.9e-05 (inactive) | 0.0068 (inactive) | 11.5% (inactive) | 19.2% (inactive) |
| CC(C(=O)c1ccccc1)n1cnc2ccccc2c1=O (stereo unspecified) | 646 | 6.4% (inactive) | 17.6% (inactive) | 93% | -0.6% (inactive) | 96.9% | -0.525 (inactive) | -1.2e-05 (inactive) | 0.00459 (inactive) | 1.21% (inactive) | 10.7% (inactive) |
| COc1cc(OC)cc(C(=O)N2CCN(C(=O)c3ccc(OC)c(OC)c3)CC2)c1 | 358 | -2% (inactive) | -5.3% (inactive) | 126% | -20.6% (inactive) | 89.3% | -0.603 (inactive) | 3.5e-06 (inactive) | 0.00572 (inactive) | 4.07% (inactive) | 14.7% (inactive) |
| COc1cc2c(cc1OC)-c1cc(OCc3cccnc3)nc(=O)n1CC2 | 753 | -8.4% (inactive) | -4.9% (inactive) | 96.1% | -49% (inactive) | 116% | -0.0427 (active) | -1.1e-05 (inactive) | 0.00535 (inactive) | 31.6% (inactive) | 28.8% (inactive) |
| O=C(COC(=O)C1=COCCO1)Nc1ccccc1Oc1ccccc1 | 672 | 9.6% (inactive) | 31% (inactive) | 90.2% | -33.5% (inactive) | 103% | -0.541 (inactive) | -2.5e-05 (inactive) | 0.00561 (inactive) | 1.11% (inactive) | 8.4% (inactive) |
| Cc1nc(Nc2nc(=O)c3ccccc3n2C)nc2c(C)cccc12 | 594 | 5.2% (inactive) | -282% (inactive) | 73.9% | -112% (inactive) | 156% | -0.348 (inactive) | -5e-06 (inactive) | 0.00486 (inactive) | 14.6% (inactive) | 22.9% (inactive) |
| Cc1cc(=O)oc2ccc(OCC(=O)N3CCC(C)CC3)cc12 | 400 | -3.9% (inactive) | -30.5% (inactive) | 103% | -41.1% (inactive) | 104% | -0.567 (inactive) | -4.1e-05 (inactive) | 0.00366 (inactive) | 17.3% (inactive) | 8.48% (inactive) |
| COc1cccc(NC(=O)COc2ccccc2C(N)=O)c1 | 221 | -1.2% (inactive) | 19.1% (inactive) | 83.6% | 14.7% (inactive) | 78% | -0.589 (inactive) | 6.4e-05 (inactive) | 0.00613 (inactive) | -78.1% (inactive) | -182% (inactive) |
| CCCN(CCC)c1nc2ccccc2n2c(C)nnc12 | 460 | 6.5% (inactive) | -1.5% (inactive) | 76.7% | -77.3% (inactive) | 102% | -0.461 (inactive) | -3.2e-05 (inactive) | 0.00414 (inactive) | 11.6% (inactive) | 11.3% (inactive) |
| CC(=O)c1cc(C#N)c(SCC(=O)OC(C)C)nc1C | 464 | -5.3% (inactive) | -14.7% (inactive) | 118% | -22.4% (inactive) | 121% | -0.26 (inactive) | -2.7e-05 (inactive) | 0.00594 (inactive) | 9.07% (inactive) | -11% (inactive) |
| CCCC(CCC)n1[nH]c(=O)c2c(C)cc(C)nc21 | 357 | 3.8% (inactive) | 7.5% (inactive) | 105% | -29.5% (inactive) | 114% | -0.47 (inactive) | 3.6e-05 (inactive) | 0.00554 (inactive) | 3.13% (inactive) | 4.22% (inactive) |
| NC(=O)C1CCN(CC(=O)N2c3ccccc3CCc3ccccc32)CC1 | 409 | -16.8% (inactive) | -2.8% (inactive) | 107% | -20.9% (inactive) | 154% | -0.587 (inactive) | -5.7e-05 (inactive) | 0.00441 (inactive) | 15.6% (inactive) | 23.9% (inactive) |
| COCCNC(=O)CSc1nc(-c2ccc(OC)c(OC)c2)cc(C(F)(F)F)n1 | 430 | 3.4% (inactive) | -8.2% (inactive) | 104% | -34.3% (inactive) | 115% | -0.445 (inactive) | -0.000127 (inactive) | 0.00332 (inactive) | 17.7% (inactive) | 14.6% (inactive) |
| CC(=O)Nc1ccc(NC(=O)c2ccccc2N(C)S(C)(=O)=O)cc1 | 408 | 0.5% (inactive) | -2.3% (inactive) | 111% | -46.3% (inactive) | 94.4% | -0.462 (inactive) | -5.4e-05 (inactive) | 0.00563 (inactive) | 11.7% (inactive) | 10.8% (inactive) |
| O=S1(=O)Nc2c(ccc3cccnc23)-c2ccccc21 | 318 | 77.8% (active) | -31.5% (inactive) | 50.8% | 47.4% (inactive) | 94.2% | -0.465 (inactive) | -0.000334 (inactive) | 0.00395 (inactive) | -4.82% (inactive) | -17.5% (inactive) |
| Cc1csc2nc(CSc3nc4ccccc4o3)c(Br)n12 | 573 | -14.8% (inactive) | -9.5% (inactive) | 98.3% | -1.4% (inactive) | 125% | -0.536 (inactive) | 0.000171 (inactive) | 0.00576 (inactive) | -40% (inactive) | -122% (inactive) |
| Cc1nn(Cc2ccccc2)c(C)c1NC(=O)CCC(=O)O | 667 | 23.6% (active) | -6.6% (inactive) | 112% | 17.9% (inactive) | 105% | -0.49 (inactive) | 1.1e-05 (inactive) | 0.00488 (inactive) | -5.04% (inactive) | -12.9% (inactive) |
| Cc1cnc(-c2nnc(N(C)C(=O)C3CCOC3)s2)cn1 (stereo unspecified) | 340 | -12.1% (inactive) | 26.6% (inactive) | 79% | 41.6% (inactive) | 88.5% | -0.552 (inactive) | -6.2e-06 (inactive) | 0.00481 (inactive) | -2.32% (inactive) | -11.8% (inactive) |
| CC(=O)C1=C(O)C(=O)N(Cc2ccco2)C1c1ccc(F)cc1 (stereo unspecified) | 381 | 4.3% (inactive) | -7.7% (inactive) | 92.3% | 21.9% (inactive) | 98% | -0.576 (inactive) | 1e-05 (inactive) | 0.00555 (inactive) | 2% (inactive) | 0.393% (inactive) |
| CCOC(=O)N1CCN(C(=O)CCc2c(C)nc3c(c(C)nn3-c3ccc(C)c(C)c3)c2C)CC1 | 653 | 0.9% (inactive) | -9.9% (inactive) | 100% | -63.4% (inactive) | 116% | -0.594 (inactive) | 1.1e-05 (inactive) | 0.00541 (inactive) | 20.5% (inactive) | 13.8% (inactive) |
| CC(=O)c1c(NCCc2ccccc2)cc(C)oc1=O | 577 | 8.2% (inactive) | 8.3% (inactive) | 104% | -32.4% (inactive) | 106% | -0.259 (inactive) | -2.2e-05 (inactive) | 0.00739 (inactive) | -1.27% (inactive) | 11% (inactive) |
| COc1cc(S(=O)(=O)NC2CCCCC2)ccc1Cl | 405 | 7.6% (inactive) | 4.9% (inactive) | 89% | 3.8% (inactive) | 94.9% | -0.417 (inactive) | 4.1e-05 (inactive) | 0.00482 (inactive) | 16.6% (inactive) | 31.9% (inactive) |
| CC(C)(C)n1ncc2c(=O)n(CC(=O)NCc3ccco3)cnc21 | 421 | 4.8% (inactive) | -12.5% (inactive) | 104% | 4.2% (inactive) | 112% | -0.574 (inactive) | 3.5e-06 (inactive) | 0.00566 (inactive) | -35.6% (inactive) | -92% (inactive) |
